Source: paper PMC12166256 (Clinical Pharmacology and Therapeutics, 2025)

Assay: MAD study: plasma and urine pharmacokinetics
Type: in vivo, human
Details: for CLR (renal clearance), mean ± SD / CLR, geometric mean: MAD steady state
Outline: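 Healthy males got oral doses for 14 days: 100 mg once daily fasted, or 100, 200 or 300 mg twice daily fed. Plasma was drawn pre-dose and […] on Day 1, pre-dose and at 3 h on Days 4, 7 and 12, and up to 120 h after the final Day 14 morning dose. Urine was collected over 24 h at steady state. LC–MS/MS, LLOQ 2 ng/mL; non-compartmental analysis.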

C max, geometric mean (MAD Day 14, 100 mg QD fasted): (153) [31] ng/mL
C max, mean ± SD (MAD Day 14, 100 mg QD fasted): 161 ± 49.2 ng/mL
C trough, geometric mean (MAD Day 14, 100 mg QD fasted): (35.2) [31] ng/mL
C trough, mean ± SD (MAD Day 14, 100 mg QD fasted): 37.2 ± 11.5 ng/mL
CLss/F, geometric mean (MAD Day 14, 100 mg QD fasted): (59.5) [37] L/h
CLss/F, mean ± SD (MAD Day 14, 100 mg QD fasted): 62.5 ± 23.4 L/h
FLrel (relative fluctuation), geometric mean (MAD Day 14, 100 mg QD fasted): (168) [20] %
R ac (accumulation ratio), mean ± SD (MAD Day 14, 100 mg QD fasted): 2.52 ± 0.431
R ac Cmax (accumulation ratio based on C max), mean ± SD (MAD Day 14, 100 mg QD fasted): 1.87 ± 0.400
R ac, geometric mean (MAD Day 14, 100 mg QD fasted): (2.50) [17]
V z/F, geometric mean (MAD Day 14, 100 mg QD fasted): (2,530) [38] L
V z/F, mean ± SD (MAD Day 14, 100 mg QD fasted): 2,700 ± 1,020 L
t 1/2z, geometric mean (MAD Day 14, 100 mg QD fasted): (29.5) [28] h
t 1/2z, mean ± SD (MAD Day 14, 100 mg QD fasted): 30.3 ± 8.43 h
t max, median (min, max) (MAD Day 14, 100 mg QD fasted): 3.00 (2.00, 4.00) h
AUC0-tau, geometric mean (MAD Day 14, 200 mg BID fed): (4,990) [37] ng·h/mL
AUC0-tau, mean ± SD (MAD Day 14, 200 mg BID fed): 5,370 ± 2,010 ng·h/mL
C av, geometric mean (MAD Day 14, 200 mg BID fed): (416) [37] ng/mL
C av, mean ± SD (MAD Day 14, 200 mg BID fed): 448 ± 167 ng/mL
C max, geometric mean (MAD Day 14, 200 mg BID fed): (511) [35] ng/mL
C max, mean ± SD (MAD Day 14, 200 mg BID fed): 547 ± 193 ng/mL
C trough, geometric mean (MAD Day 14, 200 mg BID fed): (349) [43] ng/mL
C trough, mean ± SD (MAD Day 14, 200 mg BID fed): 383 ± 163 ng/mL
CLss/F, geometric mean (MAD Day 14, 200 mg BID fed): (40.1) [47] L/h
CLss/F, mean ± SD (MAD Day 14, 200 mg BID fed): 43.7 ± 20.6 L/h
FLrel (relative fluctuation), geometric mean (MAD Day 14, 200 mg BID fed): (44.7) [27] %
R ac (accumulation ratio), mean ± SD (MAD Day 14, 200 mg BID fed): 4.65 ± 0.654
R ac Cmax (accumulation ratio based on C max), mean ± SD (MAD Day 14, 200 mg BID fed): 3.91 ± 0.612
R ac, geometric mean (MAD Day 14, 200 mg BID fed): (4.60) [14]
V z/F, geometric mean (MAD Day 14, 200 mg BID fed): (1,380) [62] L
V z/F, mean ± SD (MAD Day 14, 200 mg BID fed): 1,590 ± 983 L
t 1/2z, geometric mean (MAD Day 14, 200 mg BID fed): (23.9) [14] h
t 1/2z, mean ± SD (MAD Day 14, 200 mg BID fed): 24.1 ± 3.28 h
t max, median (min, max) (MAD Day 14, 200 mg BID fed): 3.00 (2.00, 8.00) h
AUC0-tau, geometric mean (MAD Day 14, 300 mg BID fed): (9,290) [27] ng·h/mL
AUC0-tau, mean ± SD (MAD Day 14, 300 mg BID fed): 9,670 ± 2,650 ng·h/mL
C av, geometric mean (MAD Day 14, 300 mg BID fed): (774) [27] ng/mL
C av, mean ± SD (MAD Day 14, 300 mg BID fed): 806 ± 221 ng/mL
C max, geometric mean (MAD Day 14, 300 mg BID fed): (947) [27] ng/mL
C max, mean ± SD (MAD Day 14, 300 mg BID fed): 982 ± 261 ng/mL
C trough, geometric mean (MAD Day 14, 300 mg BID fed): (639) [32] ng/mL
C trough, mean ± SD (MAD Day 14, 300 mg BID fed): 676 ± 215 ng/mL
CLss/F, geometric mean (MAD Day 14, 300 mg BID fed): (32.3) [37] L/h
CLss/F, mean ± SD (MAD Day 14, 300 mg BID fed): 33.9 ± 12.7 L/h
FLrel (relative fluctuation), geometric mean (MAD Day 14, 300 mg BID fed): (46.1) [29] %
R ac (accumulation ratio), mean ± SD (MAD Day 14, 300 mg BID fed): 4.40 ± 1.22
R ac Cmax (accumulation ratio based on C max), mean ± SD (MAD Day 14, 300 mg BID fed): 3.62 ± 0.861
R ac, geometric mean (MAD Day 14, 300 mg BID fed): (4.25) [28]
V z/F, geometric mean (MAD Day 14, 300 mg BID fed): (991) [29] L
V z/F, mean ± SD (MAD Day 14, 300 mg BID fed): 1,030 ± 299 L
t 1/2z, geometric mean (MAD Day 14, 300 mg BID fed): (21.3) [23] h
t 1/2z, mean ± SD (MAD Day 14, 300 mg BID fed): 21.7 ± 4.92 h
t max, median (min, max) (MAD Day 14, 300 mg BID fed): 3.00 (2.00, 6.00) h
CLR (renal clearance), mean ± SD (100 mg BID fed): 5.16 ± 2.10 L/h
CLR, geometric mean (100 mg BID fed): (4.83) [41] L/h
CLR (renal clearance), mean ± SD (100 mg QD fasted): 5.53 ± 1.67 L/h
CLR, geometric mean (100 mg QD fasted): (5.30) [30] L/h
CLR (renal clearance), mean ± SD (200 mg BID fed): 4.62 ± 0.862 L/h
CLR, geometric mean (200 mg BID fed): (4.55) [19] L/h
CLR (renal clearance), mean ± SD (300 mg BID fed): 4.92 ± 0.929 L/h
CLR, geometric mean (300 mg BID fed): (4.85) [19] L/h
accumulation (after QD dosing): 2.52 fold
apparent volume of distribution (healthy participants): > 1,000 L
Compound: CN1C(=O)c2cccc(OC(F)F)c2[C@H]2C[C@@H]1c1nc3ccc(-c4cnc(C5(N)CCC5)nc4)cc3n12 [Balinatunfib]
